Assay results of several laboratories.
Organism: Bacillus subtilis
Read-out: microbial growth

Cc1ccccc1NCc1ccc(Oc2ccccn2)cc1  MIC: 1.8 µg/mL
O=C(O)CN1C(=O)/C(=C/c2ccc(-c3ccc(N(c4ccccc4)c4ccccc4)cc3)c3ccccc23)SC1=S  MIC (broth dilution; ATCC6633): 500 µg/mL
O=C(O)c1ccc(-n2cc(/C=N/Nc3c(F)c(F)c(F)c(F)c3F)c(-c3cccc(F)c3)n2)cc1  MIC (ATCC6623): 6.25 µg/mL
Cc1ccc(NCc2ccc(Oc3ccccn3)cc2)cc1  MIC: 1.8 µg/mL
CC1=NN(CNC(=O)c2ccccn2)C(=O)C1=NNn1c(-c2ccccc2)nc2ccccc2c1=O  MIC (broth dilution; 24 h): 104 µM
C[C@@H](O)[C@H]1C(=O)N2C(C(=O)O)=C(S[C@@H]3CN[C@H](C(=O)N(C)C)C3)[C@H](C)[C@H]12  MIC (broth dilution; 24 h): 0.0625 µg/mL
O=C(O)c1cn(C2CC2)c2cc(N3CCNCC3)c(F)cc2c1=O  MIC (broth dilution; ATCC6633): 0.03 µg/mL
CCC[P+](/C=C(/c1ccccc1)c1cc(Cl)ccc1O)(CCC)CCC  MIC (21 h): > 40 µM
O=C(O)c1ccc(-n2cc(/C=N/Nc3cccc(Br)c3)c(-c3cccc(F)c3)n2)cc1  MIC (ATCC6623): 12.5 µg/mL
COc1cccc(OC)c1C(=O)N[C@@H]1C(=O)N2[C@@H]1SC(C)(C)[C@@H]2C(=O)O  MIC (broth dilution; 168): 0.625 µg/mL
O=C(O)c1ccc(-n2cc(/C=N/N(c3ccccc3)c3ccccc3)c(-c3cccc(F)c3)n2)cc1  MIC (ATCC6623): 1.56 µg/mL
Clc1ccccc1NCc1ccc(Oc2ccccn2)cc1  MIC: 1.8 µg/mL
CC1=NN(CNc2ccccn2)C(=O)C1=NNn1c(-c2ccccc2)nc2ccccc2c1=O  MIC (broth dilution; 24 h): 55.2 µM
CN[C@H](CC(C)C)C(=O)N[C@H]1C(=O)N[C@@H](CC(N)=O)C(=O)N[C@H]2C(=O)N[C@H]3C(=O)N[C@H](C(=O)N[C@H](C(=O)O)c4cc(O)cc(O)c4-c4cc3ccc4O)[C@H](O)c3ccc(c(Cl)c3)Oc3cc2cc(c3O[C@@H]2O[C@H](CO)[C@@H](O)[C@H](O)[C@H]2O[C@H]2C[C@](C)(N)[C@H](O)[C@H](C)O2)Oc2ccc(cc2Cl)[C@H]1O  MIC (broth dilution; ATCC6633): 0.24 µg/mL
O=C(O)c1ccc(-n2cc(/C=N/N(Cc3ccccc3)Cc3ccccc3)c(-c3ccc(F)cc3)n2)cc1  MIC (ATCC6623): 6.25 µg/mL
NC[C@H]1O[C@H](O[C@H]2[C@H](O)[C@@H](O[C@H]3O[C@H](CO)[C@@H](O)[C@H](N)[C@H]3O)[C@H](N)C[C@@H]2N)[C@H](N)C[C@@H]1O  MIC (168): 1.2 µg/mL
C[n+]1c(/C=C/c2c[nH]c3ccccc23)cc(/C=C2\Sc3ccccc3N2CCCN2CCCC2)c2ccccc21.[I-]  MIC (broth dilution; 168): 2 µg/mL
O=C1NC(=S)S/C1=C\c1ccc(-c2ccc(N(c3ccccc3)c3ccccc3)cc2)cc1  MIC (broth dilution; ATCC6633): 1000 µg/mL
CCCCCCCC[P+](/C=C(/c1ccccc1)c1cc(Cl)ccc1O)(CCCCCCCC)CCCCCCCC  MIC (21 h): > 80 µM
C[n+]1c(/C=C/c2ccc(O)cc2)cc(/C=C2\Sc3ccccc3N2CCCN2CCCC2)c2ccccc21.[I-]  MIC (broth dilution; 168): 16 µg/mL
O=C(Nc1ccc2c(c1)OC(F)(F)O2)Nc1ccc(Cl)c(C(F)(F)F)c1  MIC (168): 1 µM
CCCCC[P+](/C=C(/c1ccccc1)c1cc(Cl)ccc1OC)(CCCCC)CCCCC  MIC (21 h): 2 µM
Clc1cccc(NCc2ccc(Oc3ccccn3)cc2)c1  MIC: 1.8 µg/mL
O=C1NC(=S)S/C1=C\c1ccc(-c2ccc(N(c3ccccc3)c3ccccc3)cc2)c2ccccc12  MIC (broth dilution; ATCC6633): 1000 µg/mL
CO[C@H]1/C=C/O[C@@]2(C)Oc3c(C)c(O)c4c(O)c(c(/C=N/N5CCN(C)CC5)c(O)c4c3C2=O)NC(=O)/C(C)=C\C=C\[C@H](C)[C@H](O)[C@@H](C)[C@@H](O)[C@@H](C)[C@H](OC(C)=O)[C@@H]1C  MIC (broth dilution; 168): 4 µg/mL
O=C(O)c1ccc(-n2cc(/C=N/Nc3ccc(Br)cc3)c(-c3cccc(F)c3)n2)cc1  MIC (ATCC6623): 12.5 µg/mL
O=C(O)CN1C(=O)/C(=C/c2c3ccccc3c(-c3ccc(N(c4ccccc4)c4ccccc4)cc3)c3ccccc23)SC1=S  MIC (broth dilution; ATCC6633): > 1000 µg/mL
O=C(O)c1ccc(-n2cc(/C=N/Nc3cc(F)ccc3F)c(-c3ccc(F)cc3)n2)cc1  MIC (ATCC6623): 12.5 µg/mL
C/C=C(\C)c1cc(O)c(C)c(OC(=O)c2c(C)c(Cl)c(O)c(Cl)c2O)c1  MIC (broth dilution; BS01): 2 µg/mL
CO[C@H]1O[C@H](COC(c2ccccc2)(c2ccccc2)c2ccccc2)[C@@H](OC(=O)c2ccc(C(C)(C)C)cc2)[C@H](OC(=O)c2ccc(C(C)(C)C)cc2)[C@H]1OC(=O)c1ccc(C(C)(C)C)cc1  MIC (broth dilution): 1.25 µg/mL
COc1cccc(NCc2ccc(Oc3ccccn3)cc2)c1  MIC: 1.6 µg/mL
C[n+]1c(/C=C/c2c[nH]c3ccccc23)cc(/C=C2\Sc3ccccc3N2CCCN2CCOCC2)c2ccccc21.[I-]  MIC (broth dilution; 168): 8 µg/mL
O=C(O)c1ccc(-n2cc(/C=N/N(c3ccccc3)c3ccccc3)c(-c3ccc(F)cc3)n2)cc1  MIC (ATCC6623): 1.56 µg/mL
O=C(O)c1cc(O)c(O)c(OC(=O)c2cc(O)c(O)c(O)c2)c1  MIC (broth dilution; ATCC6633): > 200 µM
O=C(O)c1ccc(-n2cc(/C=N/Nc3cccc(Br)c3)c(-c3ccc(F)cc3)n2)cc1  MIC (ATCC6623): 12.5 µg/mL
Clc1ccc(NCc2ccc(Oc3ccccn3)cc2)cc1  MIC: > 6.2 µg/mL
CN[C@H](CC(C)C)C(=O)N[C@H]1C(=O)N[C@@H](CC(N)=O)C(=O)N[C@H]2C(=O)N[C@H]3C(=O)N[C@H](C(=O)N[C@H](C(=O)O)c4cc(O)cc(O)c4-c4cc3ccc4O)[C@H](O)c3ccc(c(Cl)c3)Oc3cc2cc(c3O[C@@H]2O[C@H](CO)[C@@H](O)[C@H](O)[C@H]2O[C@H]2C[C@](C)(N)[C@H](O)[C@H](C)O2)Oc2ccc(cc2Cl)[C@H]1O  MIC (broth dilution; BS01): 0.13 µg/mL
CCCCCC/C=C\CCCCCCCCCc1cc(O)cc(O)c1  MIC (broth dilution; 168): > 64 µg/mL
C[n+]1ccc(/C=C2\Sc3ccccc3N2CCCN2CCCCC2)c2ccccc21.[I-]  MIC (broth dilution; 168): 16 µg/mL
CCCCCCCCOC(=O)c1cc(O)c(O)c(O)c1  MIC (broth dilution; ATCC6633): 12.5 to 25 µM
CC1=NN(CNc2ccccc2[N+](=O)[O-])C(=O)C1=NNn1c(-c2ccccc2)nc2ccccc2c1=O  MIC (broth dilution; 24 h): 50.4 µM
O=C(O)CN1C(=O)/C(=C/c2ccc(-c3ccc(N(c4ccccc4)c4ccccc4)cc3)c3ccccc23)NC1=S  MIC (broth dilution; ATCC6633): > 1000 µg/mL
CCCCCCC[P+](/C=C(/c1ccccc1)c1cc(Cl)ccc1O)(CCCCCCC)CCCCCCC  MIC (21 h): 10 µM
O=C(O)c1cn(C2CC2)c2cc(N3CCNCC3)c(F)cc2c1=O  MIC: 1.6 µg/mL
CC1=NN(CNc2ccc(Cl)cc2)C(=O)C1=NNn1c(-c2ccccc2)nc2ccccc2c1=O  MIC (broth dilution; 24 h): 103 µM
C/C=C(\C)c1cc(O)c(C)c(OC(=O)c2c(C)cc(O)c(Cl)c2O)c1  MIC (broth dilution; BS01): 4 µg/mL
